Source: ChEMBL document CHEMBL2046351, “Discovery of cyclic sulfone hydroxyethylamines as potent and selective β-site APP-cleaving enzyme 1 (BACE1) inhibitors: structure-based design and in vivo reduction of amyloid β-peptides” (J Med Chem, 2012)

Columns and labels:
[1] = Oral bioavailability in C57BL/6 mouse at 6 umol/kg dosed in HS15/propylenglycol/citrate buffer, pH 4.75, 50 mM (10/5/85, v/v/v) by LC/MS/MS analysis; assay type: ADME, organism-based; conditions: in vivo
In short: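 Oral gavage (10 mL/kg) to male C57BL/6 mice with iv reference segment (2 μmol/kg, NMP/blank plasma 10:90). Noncompartmental analysis of LC-MS/MS blood profiles, 1/Y weighting; %F = dose-normalized oral AUC / dose-normalized iv AUC × 100, assuming linear pharmacokinetics between doses.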

Brain [2] = assay: Drug uptake in C57BL/6 mouse brain at 6 umol/kg, po dosed in HS15/propylenglycol/citrate buffer, pH 4.75, 50 mM (10/5/85, v/v/v) measured 4 hrs post dosing by LC/MS/MS analysis; assay type: ADME, organism-based; conditions: in vivo, pH 4.75, 4 h
In short: (§1)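 Male C57BL/6 mice dosed by oral gavage, 10 mL/kg. Blood sampled 0.25, 0.5, 1, 2, 4, 6 h; brain at 1 and/or 4 h; n = 3 per time. Blood acetonitrile-precipitated, brain water-homogenized then precipitated; LC-MS/MS with weighted linear calibration.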

Brain [3] = assay: Drug uptake in C57BL/6 mouse brain at 60 umol/kg, po dosed in HS15/propylenglycol/citrate buffer, pH 4.75, 50 mM (10/5/85, v/v/v) measured 4 hrs post dosing by LC/MS/MS analysis; assay type: ADME, organism-based; conditions: in vivo, pH 4.75, 4 h; in short: as §1
MDR1 (human) = assay: Efflux ratio of permeability from basolateral to apical over apical to basolateral side of MDCK cells expressing human MDR1 at 5 uM after 2 hrs by LC/MS analysis; assay type: ADME, cell-based, Canis lupus familiaris; conditions: dog
In short: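 MDCK cells retrovirally transduced with human MDR1, seeded on transwells ≥3 days; bidirectional transport at 5 μM, 2 h, 37 °C, LC/MS quantitation. Papp = (dQ/dt)/(A·C0), A 0.11 cm2; ER = Papp B>A / Papp A>B. Means of at least three experiments.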

[4] = Drug uptake in C57BL/6 mouse blood at 60 umol/kg, po dosed in carboxymethyl cellulose 0.5% w/v in water/Tween 80 (99.5/0.5, v/v) measured 4 hrs post dosing by LC/MS/MS analysis; assay type: ADME, organism-based; conditions: read-out: Drug uptake; in short: as §1
[5] = Drug uptake in C57BL/6 mouse blood at 2 umol/kg, iv dosed in N-methyl pyrrolidone/blank plasma (10:90 v/v) measured 1 hr post dosing by LC/MS/MS analysis; assay type: ADME, organism-based; conditions: read-out: Drug uptake
In short: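 Male C57BL/6 mice, saphenous vein injection under light anesthesia, 5 mL/kg. Blood at 5, 30 min and 1, 2, 4, 6, 8 h; brain at 5 min, 1, 4, 8 h; n = 3/time. LC-MS/MS after acetonitrile precipitation (brain water-homogenized). Noncompartmental analysis, 1/Y weighting, terminal slope from ≥3 points.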

Brain [6] = assay: Drug uptake in C57BL/6 mouse brain at 6 umol/kg, po dosed in carboxymethyl cellulose 0.5% w/v in water/Tween 80 (99.5/0.5, v/v) measured 1 hr post dosing by LC/MS/MS analysis; assay type: ADME, organism-based; conditions: in vivo; in short: as §1
[7] = Ratio of drug uptake in brain to blood in C57BL/6 mouse at 6 umol/kg, po dosed in carboxymethyl cellulose 0.5% w/v in water/Tween 80 (99.5/0.5, v/v) measured 4 hrs post dosing by LC/MS/MS analysis; assay type: ADME, organism-based; in short: as §1

Structure (SMILES) | bioavailability [1] | Drug uptake (Brain [2]) | Drug uptake (Brain [3]) | efflux ratio at 2 h, 5 µM (MDR1 (human)) | concentration at 4 h [4] | concentration at 1 h [5] | Drug uptake (Brain [6]) | Kp at 4 h [7]
CC(C)(C)c1cccc(CN[C@H]2CS(=O)(=O)C[C@@H](Cc3cc(F)c(N)c(OC(C(F)(F)F)C(F)(F)F)c3)[C@@H]2O)c1 | 32% | 0.01 nmol/g | 0.15 nmol/g |  |  |  |  | 
CC(C)(C)c1cccc(CN[C@H]2CS(=O)(=O)C[C@@H](Cc3cc(F)c(N)c(OCC(F)(F)F)c3)[C@@H]2O)c1 |  |  |  | 5 | 1860 nM | 60 nM | 0.08 nmol/g | 11
